Laboratory results taken from ChEMBL document CHEMBL1121717, “Tetrahydro-2-benzoxepins: a novel family of hypotensives” (1981).
The source made the active and inactive calls. No cut-off for these calls is given here.

What was measured:
Felis catus [1] = assay: Effect of compound on heart rate was measured in baroreceptor denervated cats at time 20min, after iv administration of 1.0 mg/kg; assay type: functional
Procedure, shortened: (§1)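 Cats of either sex anesthetized i.p. with sodium diallylbarbituric acid (60 mg/kg) plus urethane (240 mg/kg), placed in stereotaxic frame, tracheal tube inserted; femoral artery cannulated for arterial pressure, femoral vein for drug. Sympathetic activity recorded from preganglionic splanchnic nerve. 1.0 mg/kg iv; n = 6 treated, n = 8 vehicle; MAP, HR and % SNA (0 min = 100) read at 0–60 min; mean ± error.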

Felis catus [2] = assay: Effect of compound on sympathetic nerve activity was measured in baroreceptor denervated cats at time 10min, after iv administration of 1.0 mg/kg; assay type: functional; procedure, shortened: as §1
Felis catus [3] = assay: Effect of compound on heart rate was measured in baroreceptor denervated cats at time 40min, after iv administration of 1.0 mg/kg; assay type: functional; procedure, shortened: as §1
Felis catus [4] = assay: Effect of compound on blood pressure was measured in baroreceptor denervated cats at time 10min, after iv administration of 1.0 mg/kg; assay type: functional; procedure, shortened: as §1
Rattus norvegicus [5] = assay: Oral hypotensive activity of compound was tested in conscious rats after oral administration at 5 mg/Kg dose; -24/-9; assay type: functional, organism-based
Felis catus [6] = assay: Effect of compound on sympathetic nerve activity was measured in baroreceptor denervated cats at time 40min, after iv administration of 1.0 mg/kg; assay type: functional; procedure, shortened: as §1
Felis catus [7] = assay: Effect of compound on blood pressure was measured in baroreceptor denervated cats at time 20min, after iv administration of 1.0 mg/kg; assay type: functional; procedure, shortened: as §1
Felis catus [8] = assay: Effect of compound on sympathetic nerve activity was measured in baroreceptor denervated cats at time 0min, after iv administration of 1.0 mg/kg; assay type: functional; procedure, shortened: as §1
Felis catus [9] = assay: Effect of compound on sympathetic nerve activity was measured in baroreceptor denervated cats at time 60min, after iv administration of 1.0 mg/kg; assay type: functional; procedure, shortened: as §1
Felis catus [10] = assay: Effect of compound on blood pressure was measured in baroreceptor denervated cats at time 0 min, after iv administration of 1.0 mg/kg; assay type: functional; procedure, shortened: as §1
Felis catus [11] = assay: Effect of compound on blood pressure was measured in baroreceptor denervated cats at time 40min, after iv administration of 1.0 mg/kg; assay type: functional; procedure, shortened: as §1
Felis catus [12] = assay: Effect of compound on sympathetic nerve activity was measured in baroreceptor denervated cats at time 5min, after iv administration of 1.0 mg/kg; assay type: functional; procedure, shortened: as §1
Felis catus [13] = assay: Effect of compound on heart rate was measured in baroreceptor denervated cats at time 60min, after iv administration of 1.0 mg/kg; assay type: functional; procedure, shortened: as §1
Felis catus [14] = assay: Effect of compound on blood pressure was measured in baroreceptor denervated cats at time 60min, after iv administration of 1.0 mg/kg; assay type: functional; procedure, shortened: as §1
Rattus norvegicus [15] = assay: Oral hypotensive activity of compound was tested in conscious rats after oral administration at 50 mg/Kg dose; -49/-52; assay type: functional, organism-based
Felis catus [16] = assay: Effect of compound on heart rate was measured in baroreceptor denervated cats at time 5min, after iv administration of 1.0 mg/kg; assay type: functional; procedure, shortened: as §1
Felis catus [17] = assay: Effect of compound on heart rate was measured in baroreceptor denervated cats at time 10min, after iv administration of 1.0 mg/kg; assay type: functional; procedure, shortened: as §1
Felis catus [18] = assay: Effect of compound on sympathetic nerve activity was measured in baroreceptor denervated cats at time 20min, after iv administration of 1.0 mg/kg; assay type: functional; procedure, shortened: as §1
Felis catus [19] = assay: Effect of compound on blood pressure was measured in baroreceptor denervated cats at time 5min, after iv administration of 1.0 mg/kg; assay type: functional; procedure, shortened: as §1
Felis catus [20] = assay: Effect of compound on heart rate was measured in baroreceptor denervated cats at time 0min, after iv administration of 1.0 mg/kg; assay type: functional; procedure, shortened: as §1

Which HR (Felis catus [1]) does the source give for `COc1cc2c(cc1OC)C(CCN1CCN(c3ccc(F)cc3)CC1)OCCC2.Cl` (stereo not given) here?
The HR was 230.

And the SNA (Felis catus [2])?
The SNA was 76%.

And the HR (Felis catus [3])?
The HR was 231.

What about the MAP (Felis catus [4]) of the same molecule?
Its MAP is 85.

What about the Delta blood pressure (Rattus norvegicus [5]) of the same molecule?
Its Delta blood pressure is “Active”.

What about the SNA (Felis catus [6]) of the same molecule?
Its SNA is 88%.

What about the MAP (Felis catus [7]) of the same molecule?
Its MAP is 95.

And the SNA (Felis catus [8])?
The SNA was 100%.

What about the SNA (Felis catus [9]) of the same molecule?
The SNA was 96%.

And the MAP (Felis catus [10])?
Its MAP is 131.

And the MAP (Felis catus [11])?
Its MAP is 107.

And the SNA (Felis catus [12])?
The SNA was 72%.

And the HR (Felis catus [13])?
The HR was 232.

And the MAP (Felis catus [14])?
Its MAP is 109.

And the Delta blood pressure (Rattus norvegicus [15])?
Its Delta blood pressure is “Active”.

What about the HR (Felis catus [16]) of the same molecule?
Its HR is 229.

What about the HR (Felis catus [17]) of the same molecule?
Its HR is 230.

What about the SNA (Felis catus [18]) of the same molecule?
Its SNA is 86%.

And the MAP (Felis catus [19])?
The MAP was 75.

What about the HR (Felis catus [20]) of the same molecule?
The HR was 229.
